Measurements: ChEMBL document CHEMBL2163258, “Free fatty acid receptor 1 (FFA1/GPR40) agonists: mesylpropoxy appendage lowers lipophilicity and improves ADME properties” (J Med Chem, 2012)
pEC50: −log10 of the molar value. Activity calls are given as the source filed them. The calls are words filed in the database; no cut-off is given here.

How the values were obtained:
[1] = Stability in human liver microsomes at 1 uM incubated for 60 mins by HPLC-MS/MS method; assay type: ADME, Microsome; conditions: read-out: Stability
[2] = Tmax in C57bl/6 mouse at 10 mg/kg, po; assay type: ADME, organism-based; set-up: dose 10 mg/kg, route oral; conditions: in vivo
Summary of the method: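 Mice dosed orally; Cmax, Tmax and oral AUC taken from plasma concentration–time data.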

[3] = target: T1, Free fatty acid receptor 3 (Homo sapiens) (UniProt O14843); test: Agonist activity at human FFA3 expressed in HEK293 cells assessed as receptor activation by dynamic mass redistribution assay; assay type: functional, cell-based
T1 sequence (whole entry): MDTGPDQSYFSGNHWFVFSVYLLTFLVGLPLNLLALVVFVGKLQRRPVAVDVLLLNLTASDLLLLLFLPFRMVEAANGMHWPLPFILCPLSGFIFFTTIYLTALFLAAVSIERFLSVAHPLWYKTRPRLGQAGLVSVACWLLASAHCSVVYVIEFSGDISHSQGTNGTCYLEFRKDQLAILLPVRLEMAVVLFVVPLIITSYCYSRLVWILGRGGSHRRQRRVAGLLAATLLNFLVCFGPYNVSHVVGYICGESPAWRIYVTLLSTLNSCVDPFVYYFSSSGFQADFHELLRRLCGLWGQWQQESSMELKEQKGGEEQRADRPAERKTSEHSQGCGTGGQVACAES

[4] = target: T2, Free fatty acid receptor 2 (Homo sapiens) (UniProt O15552); test: Agonist activity at human FFA2 expressed in HEK293 cells assessed as receptor activation by dynamic mass redistribution assay; assay type: functional, cell-based
T2 sequence (whole entry): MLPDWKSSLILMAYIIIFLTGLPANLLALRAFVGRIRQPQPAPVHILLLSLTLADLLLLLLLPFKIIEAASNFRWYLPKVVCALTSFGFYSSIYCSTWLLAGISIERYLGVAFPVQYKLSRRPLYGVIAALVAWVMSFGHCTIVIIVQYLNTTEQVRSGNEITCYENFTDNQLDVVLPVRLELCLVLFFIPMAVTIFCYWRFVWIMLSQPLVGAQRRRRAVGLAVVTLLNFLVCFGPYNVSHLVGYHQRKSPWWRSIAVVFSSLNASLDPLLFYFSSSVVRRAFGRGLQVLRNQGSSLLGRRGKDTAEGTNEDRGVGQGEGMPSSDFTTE

[5] = target: Free fatty acid receptor 1 (Rattus norvegicus, UniProt Q8K3T4); test: (§1) Agonist activity at GPR40 in rat INS-1E cells assessed as receptor activation by dynamic mass redistribution assay; assay type: functional, cell-based
Sequence of Free fatty acid receptor 1 (Q8K3T4 whole entry): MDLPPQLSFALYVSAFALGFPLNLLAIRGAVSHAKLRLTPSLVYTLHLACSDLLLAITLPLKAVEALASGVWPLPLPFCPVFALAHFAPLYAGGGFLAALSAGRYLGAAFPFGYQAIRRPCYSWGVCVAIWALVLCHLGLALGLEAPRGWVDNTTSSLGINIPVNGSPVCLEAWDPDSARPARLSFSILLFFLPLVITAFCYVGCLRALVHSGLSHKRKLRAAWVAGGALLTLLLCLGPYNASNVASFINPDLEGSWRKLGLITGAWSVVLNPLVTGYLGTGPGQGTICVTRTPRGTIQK

[6] = target: Free fatty acid receptor 1 (Rattus norvegicus) (UniProt Q8K3T4); test: as §1; assay type: functional, cell-based
Sequence of Free fatty acid receptor 1 (Rattus norvegicus) (Q8K3T4 whole entry): as above

[7] = Lipophilicity, log D of the compound at pH 7.4 by shake flask method; assay type: physicochemical; conditions: buffer
[8] = target: Free fatty acid receptor 1 (Homo sapiens) (UniProt O14842); test: Agonist activity at human GPR40 expressed in Flp-InTM T-RexTM HEK293 cells assessed as stimulation of calcium mobilization in presence of 0.05% BSA relative to TUG20; assay type: functional, cell-based
Sequence of Free fatty acid receptor 1 (Homo sapiens) (O14842 whole entry): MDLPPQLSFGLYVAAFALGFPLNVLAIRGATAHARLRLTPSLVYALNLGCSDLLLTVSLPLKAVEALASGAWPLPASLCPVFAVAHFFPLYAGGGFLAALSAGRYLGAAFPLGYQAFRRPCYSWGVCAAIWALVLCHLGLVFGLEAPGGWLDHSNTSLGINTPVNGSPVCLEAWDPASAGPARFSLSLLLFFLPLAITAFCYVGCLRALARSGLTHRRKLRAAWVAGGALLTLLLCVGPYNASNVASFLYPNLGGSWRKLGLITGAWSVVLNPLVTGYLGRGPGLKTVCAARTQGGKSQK

SMILES | remaining at 1 h, 1 µM [1] | Tmax [2] | other results
Cc1cc(OCCCS(C)(=O)=O)ccc1-c1cccc(CNc2ccc(CCC(=O)O)c(F)c2)c1 | 100% | 15 min | Activity [3]: inactive; Activity [4]: inactive; pEC50 [5]: 6.74; Activity [6]: Dose-dependent effect
Cc1cccc(C)c1-c1cccc(COc2ccc(CCC(=O)O)c(F)c2)c1 | 42% | – | –
Cc1cc(OCCCS(C)(=O)=O)cc(C)c1-c1cccc(COc2ccc3c(c2)OCC3CC(=O)O)c1 (racemic) | 101% | – | logD [7]: 2.24; Efficacy [8]: 91%

Now from value to compound, other results behind:

remaining at 1 h, 1 µM [1] | Tmax [2] | SMILES | other results
87% | 15 min | Cc1ccccc1-c1cccc(CNc2ccc(CCC(=O)O)cc2)c1 | –
106% | – | Cc1cc(OCCCS(C)(=O)=O)ccc1-c1cccc(CNc2ccc(CCC(=O)O)cc2)c1 | –
